FN deposit inh = fibronectin deposition inhibition. 350,000 tested, 0.086% active. AID 743247. AH1F fibroblasts, Alexa488-fibronectin deposition fluorescence, overnight. inhibition, % at 12.6 µM;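 active = mean inhibition across replicates of 30% or more, regardless of how many single replicates reach that level; inconclusive = mean under 30% yet at least half of replicates reach 30%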;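 also: positive control wells lacked labelled fibronectin entirely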
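material = AH1F fibroblast monolayer depositing Alexa488-labelled fibronectin into matrix | amount = 10000 AH1F cells/well | buffer or medium = DMEM plus 2% serum, read in PBS | incubation = 1 h cell adhesion before compound, then overnight fibronectin incubation | detection = fluorescence at 485 nm excitation, 525 nm emission | evaluation = percent inhibition as loss of matrix-bound fibronectin fluorescence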
N-glyco inh = blocks N-linked glycosylation in D54 reporter cells | AID 588692 | reporter increase, % at 12.5 µM | D54 ERlucT glycosylation luciferase reporter, 24 h; percent of 100 nM tunicamycin response | 360,000 tested, 0.23% active;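 active = mean luciferase reporter signal, scaled so untreated is 0 and the glycosylation-blocking control 100, at or above a set limit in every replicate; inconclusive = mean reaches the limit but not every replicate does; inactive = mean below the limit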;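 also: luciferase carries N-glycosylation sites so blocking glycosylation raises the light; 0% = median of neutral control wells and 100% = median of 100 nM tunicamycin wells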
RAD54 branch = inhibitors of human RAD54 branch migration; 360,000 tested, 0.14% active; RAD54 Holliday junction branch migration, FAM/BHQ fluorescence; inhibition, % at 10.4 µM; Q92698;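 active = mean normalized replicate activity at least 40 and at least half of replicates scoring 40 or more; inconclusive = only one of the two criteria met; inactive = mean below 40 and under half of replicates reaching 40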;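 also: 0% = median of neutral control wells and 100% = median of positive control wells; inhibitors cause a drop in the FAM fluorescence signal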
RAD52 anneal inh = blocks human RAD52 DNA annealing. P43351. recombinant RAD52 DNA annealing, FRET fluorescence. inhibition, % at 18.7 µM. 360,000 tested, 0.46% active;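 active = every replicate showing at least 50% inhibition; inconclusive = mean inhibition at least 50% but not in every replicate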
MLL AF4-AF9 inh = blocks AF4 peptide binding to human AF9; P42568; AlphaScreen, biotin-AF4 peptide binding to FLAG-AF9; 350,000 tested, 0.47% active; inhibition, % at 10 µM;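 active = every replicate reaching a set inhibition limit, whatever the replicate mean, cut at about 25% in these data; inconclusive = mean inhibition reaches that limit but some replicates miss it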;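 also: 0% = plate neutral control median and 100% = total signal loss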
Target sequence (P42568 whole entry, looked up): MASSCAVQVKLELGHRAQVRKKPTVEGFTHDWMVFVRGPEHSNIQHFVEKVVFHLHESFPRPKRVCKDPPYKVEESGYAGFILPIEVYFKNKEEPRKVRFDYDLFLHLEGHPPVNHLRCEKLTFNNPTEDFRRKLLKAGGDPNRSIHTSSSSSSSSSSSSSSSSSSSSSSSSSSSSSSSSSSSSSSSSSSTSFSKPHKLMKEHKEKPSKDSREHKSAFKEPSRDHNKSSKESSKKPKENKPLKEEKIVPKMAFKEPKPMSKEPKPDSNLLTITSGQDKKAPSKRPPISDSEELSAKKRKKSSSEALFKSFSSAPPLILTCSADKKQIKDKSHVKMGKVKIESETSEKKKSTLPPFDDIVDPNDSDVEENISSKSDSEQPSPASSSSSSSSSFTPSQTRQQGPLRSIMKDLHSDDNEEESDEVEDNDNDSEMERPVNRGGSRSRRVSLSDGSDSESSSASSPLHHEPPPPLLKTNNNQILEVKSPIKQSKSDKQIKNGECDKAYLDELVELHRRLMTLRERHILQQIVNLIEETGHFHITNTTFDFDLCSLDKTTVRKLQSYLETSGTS
Active calls of the source: *; ? = inconclusive; nt = no result shown; ! = repeats disagree. Compounds with a hit are over-represented: about 0.92% of the library has one in this group of screens.

SMILES	FN deposit inh	N-glyco inh	RAD54 branch	RAD52 anneal inh	MLL AF4-AF9 inh
COc1ccc(CNc2nc3ccccc3n2CCN2CCCCC2)cc1	-1	-1	13	-20	5
COc1ccc(NC(=O)Nc2ccc3c(c2)C(=O)N([C@@H](C)CO)C[C@H](C)[C@H](CN(C)Cc2ccccc2)OCCCC[C@@H](C)O3)cc1	0	nt	6	60*	12
O=C(Nc1cc(F)ccc1F)N1CC(=O)N2[C@H](CO)[C@H](c3ccc(C#CC4CCCC4)cc3)[C@H]2C1	-24	nt	nt	nt	nt
CCOC(=O)c1c(N)n(C2CC(C)(C)NC(C)(C)C2)c2nc3ccccc3nc12	nt	10	83*	nt	nt
Cc1ccc(S(=O)(=O)N(C)C[C@H]2Oc3ccc(NC(=O)C4CCCCC4)cc3C(=O)N([C@H](C)CO)C[C@H]2C)cc1	-16	45*	0	24	-1
COc1cc(NC(C(=O)Nc2cccc(C(C)=O)c2)c2ccccc2)cc(OC)c1OC (centres undefined)	nt	27*	nt	nt	nt
CNC[C@@H]1Oc2ccc(NC(=O)Nc3ccc(F)cc3)cc2C(=O)N([C@@H](C)CO)C[C@H]1C	-12	nt	-1	-10	-1
CCC(=O)N1[C@@H]2CN(C(=O)c3ccccc3F)c3ccccc3[C@@H]2[C@@H]1CO	nt	nt	-5	1	-1
CO[C@H]1CN(C)C(=O)c2ccc(NS(=O)(=O)C3CCCCC3)cc2OC[C@H](C)NC[C@@H]1C	12	nt	nt	3	-3
CO[C@@H]1CN(C)C(=O)c2cc(NS(=O)(=O)c3ccccc3C)ccc2OC[C@H](C)N(S(C)(=O)=O)C[C@H]1C	4	nt	3	0	-2
O=C(/C=C/c1ccccc1Cl)Nc1ccc2c(c1)C(=O)NC2=O	17	-1	1	-74	-5
Nc1ccc(Oc2ccc3nc(-c4ccccc4)c(-c4ccccc4)nc3c2)cc1	nt	-2	0	nt	nt
COc1ccc(CN2CC3(C2)CN(C(=O)Nc2ccc(F)cc2)[C@@H](CO)c2[nH]c4cc(OC)ccc4c23)cc1	nt	nt	nt	nt	44*
CN(C)Cc1cc(C(C)(C)c2cc(CN(C)C)c(O)c(CN(C)C)c2)cc(CN(C)C)c1O	1	-5	102*	nt	nt
COC(=O)c1cc(=O)n(-c2ccccc2)c(=Nc2ccccc2)s1	7	22	2	-5	28*
CCN1CCN(c2cc(C)c3cc(NC(=O)c4ccc(C)c(C)c4)ccc3n2)CC1	8	-11	26	1	8
O=C(c1ccc(NC2=NC3CS(=O)(=O)CC3S2)cc1)N1CCN(c2ccccc2F)CC1 (centres undefined)	5	-1	-8	-17	48*
CCOC(=O)CSC1=C(C#N)C(c2ccc(C)o2)CC(=O)N1 (centres undefined)	-2	10	-2	-17	30*
OC[C@@H]1[C@@H](c2ccccc2)C2(CN(Cc3cccnc3)C2)N1Cc1ccncc1	-3	nt	nt	-27	26*
Cc1[nH]c2ccccc2c1N=Nc1ccc(F)cc1	4	-3	nt	-11	30*
CC(C)NC(=O)N1CC[C@@H]2[C@H]1c1cc(-c3ccccc3)ccc1N(C)[C@H]2CO	-19	nt	6	1	0
COc1cc(Cn2c3ccc(NC(=O)CCc4ccccc4)cc3c(=O)n2C)ccc1F	-9	21	-5	-25	0
C[C@@H]1CN([C@H](C)CO)C(=O)Cc2cc(N(C)C)ccc2O[C@@H]1CN(C)Cc1ccc(Oc2ccccc2)cc1	nt	nt	-3	3	51*
CC(=O)N(C1=C(Cl)C(=O)c2ccccc2C1=O)C1CCCCC1	80*	21	-7	-9	15
CNC(=O)C[C@@H]1CC[C@@H]2[C@H](COC[C@H](O)CN2Cc2ccc(Cl)c(Cl)c2)O1	15	nt	1	nt	nt
SMILES	FN deposit inh	N-glyco inh	RAD54 branch	RAD52 anneal inh	MLL AF4-AF9 inh
C[C@@H]1CN([C@H](C)CO)C(=O)c2cc(NC(=O)CCC(F)(F)F)ccc2O[C@@H]1CN(C)CC1CCCCC1	1	nt	2	5	-3
Cc1noc(C)c1S(=O)(=O)Nc1ccc2c(c1)C(=O)N([C@@H](C)CO)C[C@H](C)[C@@H](CN(C)S(=O)(=O)c1ccc(F)cc1)OCCCC[C@H](C)O2	nt	nt	-5	75*	0
CN1CCN(c2ccccc2NC(=O)c2ccc(N3CCCCC3)c([N+](=O)[O-])c2)CC1	-31	1	2	8	27*
COc1ccc(S(=O)(=O)N(C)C[C@@H]2Oc3ccc(NS(=O)(=O)c4ccc(C)cc4)cc3CC(=O)N([C@@H](C)CO)C[C@H]2C)cc1	nt	nt	1	nt	nt
C[C@H]1CN([C@@H](C)CO)C(=O)Cc2cc(NC(=O)CCC(F)(F)F)ccc2O[C@H]1CN(C)S(=O)(=O)c1ccc(F)cc1	4	40*	-1	-1	-2
COc1ccc2c3c([nH]c2c1)[C@H](CO)N(C(=O)c1cccnc1)CC31CN(Cc2ccccc2)C1	-8	nt	nt	3	0
COc1ccc2[nH]c3c(=O)n(/N=C/[C@H]4C(C)C=C(C)CC4C)c(=O)[nH]c3c2c1 (some centres undefined)	3	0	-22	-22	-1
C=CCOc1ccccc1C(=O)/C=C1/C(=O)Nc2ccccc21	3	32*	-3	-6	0
COc1ccc(C2c3ccc4ccccc4c3Oc3ncn(CCN4CCOCC4)c(=N)c32)cc1OC (centres undefined)	30*	-4	nt	5	9
O=C(C[C@H]1CC[C@@H]2[C@H](COC[C@@H](O)CN2S(=O)(=O)c2ccccc2)O1)NCc1ccc(-c2ccccc2)cc1	-12	nt	15	75*	16
CC1=C(C)/C(=N\OS(=O)(=O)c2ccc(C)cc2)C=CC1=O	33*	-10	nt	nt	nt
CN(C)C(=O)C[C@@H]1CC[C@@H](NS(=O)(=O)c2ccccc2)[C@@H](CO)O1	12	nt	-8	6	-14
Cc1ccc(S(=O)(=O)N(C)C[C@@H]2Oc3ccc(NC(=O)C4CCCCC4)cc3C(=O)N([C@@H](C)CO)C[C@@H]2C)cc1	nt	nt	-7	-2	-13
Cc1ncc(CO)c(/C=N/NC(=O)c2cc(Br)ccc2O)c1O	4	2	nt	-39	28*
C[C@@H]1CN([C@@H](C)CO)C(=O)c2cc(NS(C)(=O)=O)ccc2O[C@@H](C)CCCCO[C@@H]1CN(C)C(=O)CCCN(C)C	nt	nt	nt	nt	1
N#Cc1cccc(-c2ccc(C3[C@@H]4CN(Cc5ccccc5)C[C@H]3N4)cc2)c1 (some centres undefined)	7	nt	nt	nt	nt
CCN1CCN(c2nc3c(C)cccn3c(=O)c2/C=C(\C#N)S(=O)(=O)c2ccc(Cl)cc2)CC1	4	0	nt	-161	30*
C[C@H](CO)N1C[C@H](C)[C@@H](CN(C)Cc2ccc(C(=O)O)cc2)OCCCC[C@H](C)Oc2ccc(NC(=O)Nc3ccccc3)cc2C1=O	-13	nt	3	9	-1
Cc1ccccc1S(=O)(=O)N1C[C@H](O)COC[C@@H]2O[C@@H](CC(=O)NCCc3ccccc3)CC[C@H]21	-15	nt	-16	58*	18
O=C(NC1CCCCC1)N[C@@H]1C=C[C@@H](CC(=O)N2CCOCC2)O[C@@H]1CO	nt	nt	-1	2	38*
CN(C)CCCN(C(=O)c1cc(Cl)sc1Cl)c1nc2cc3c(cc2s1)OCO3	-1	-3	26	37	28*
O=C(/C=C/c1cn(-c2ccccc2)nc1-c1cccnc1)c1ccco1	-7	32*	nt	-14	8
O=C(c1ccc(NC2=NC3CS(=O)(=O)CC3S2)cc1)N1CCN(c2ccc(F)cc2)CC1 (centres undefined)	-6	4	5	-11	1
COC(=O)[C@@H]1[C@@H](CO)[C@@H]2Cn3c(ccc(-c4ccccc4OC)c3=O)[C@@H]2N1CC1CCCC1	-7	nt	-13	-23	0
COc1ccc2c3c([nH]c2c1)[C@@H](CO)N(C(=O)Nc1ccc(F)cc1)CC31CN(Cc2ccccc2OC)C1	nt	nt	nt	nt	51*

Source: PubChem (Broad Institute)
